Laboratory results: ChEMBL document CHEMBL1147707, “Novel substituted naphthalen-1-yl-methanone derivatives as anti-hyperglycemic agents” (Bioorg Med Chem Lett, 2006)

Key:
Rattus norvegicus [1] = experiment: Antihyperglycemic activity in sucrose-loaded Sprague-Dawley rat at 100 mg/kg; type: functional
Procedure, shortened: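 Male rats (169 ± 20 g) fasted 16 h; those with glucose 60–80 mg/dl, in groups of five to six, received compound orally as a 1.0% gum acacia suspension at 100 mg/kg, and controls got vehicle alone. Sucrose (10.0 g/kg, oral) followed 30 min later. Glucose was read at 30, 60, 90 and 120 min, and % fall was taken from AUC versus control (active if p < 0.05).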

Rattus norvegicus [2] = experiment: Antihyperglycemic activity in sucrose charged streptozotocin-induced beta cell damaged diabetic Sprague-Dawley rat at 100 mg/kg; type: functional
Procedure, shortened: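 Overnight-fasted male rats got streptozotocin at 60 mg/kg i.p., freshly dissolved in 100 mM citrate buffer pH 4.5. Those with glucose 150–250 mg/dl at 48 h were grouped. Each rat was given sucrose at 2.5 g/kg after test-sample treatment. Glucose was measured at 30, 60, 90, 120, 180, 240 and 300 min and 24 h after dosing, with food withheld.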

Glucagon receptor = Glucagon receptor (Homo sapiens, UniProt P47871); experiment: Inhibition of [125I]glucagon binding to glucagon receptor
Glucagon receptor, sequence (P47871 whole entry): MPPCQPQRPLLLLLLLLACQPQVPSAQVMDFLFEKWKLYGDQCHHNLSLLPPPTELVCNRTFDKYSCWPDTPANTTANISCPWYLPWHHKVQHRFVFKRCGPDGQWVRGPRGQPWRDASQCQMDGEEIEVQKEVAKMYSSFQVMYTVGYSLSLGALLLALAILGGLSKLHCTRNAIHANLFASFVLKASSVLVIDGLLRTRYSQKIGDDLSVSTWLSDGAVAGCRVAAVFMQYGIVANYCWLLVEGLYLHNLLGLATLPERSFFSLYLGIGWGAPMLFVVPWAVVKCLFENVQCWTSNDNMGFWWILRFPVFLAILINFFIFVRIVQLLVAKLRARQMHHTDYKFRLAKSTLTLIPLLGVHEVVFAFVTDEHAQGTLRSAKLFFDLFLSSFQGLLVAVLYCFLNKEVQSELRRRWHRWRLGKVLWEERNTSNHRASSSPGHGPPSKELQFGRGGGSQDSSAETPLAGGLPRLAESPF

Row | Structure (SMILES) | Activity (Rattus norvegicus [1]) [%] | Activity (Rattus norvegicus [2]) [%] | IC50 (Glucagon receptor) [µM]
1 | O=C(c1ccc(OCCN2CCCCC2)cc1)c1cccc2ccccc12 | 15.4 | 11.3 | –
2 | O=C(c1ccc(OCCNCc2ccccc2)cc1)c1cccc2ccccc12 | 14.9 | 5.6 | –
3 | O=C(c1ccc(OCCNC2CCCCC2)cc1)c1cccc2ccccc12 | 7.16 | – | –
4 | O=C(c1ccc(OCCN2CCCC2)cc1)c1cccc2ccccc12 | 17.2 | 17 | 55
5 | O=C(c1ccc(OCCCNC2CCCCC2)cc1)c1cccc2ccccc12 | 11.16 | – | –
6 | O=C(c1ccc(OCCCl)cc1)c1cccc2ccccc12 | 24 | – | –
7 | O=C(c1ccc(OCCCCl)cc1)c1cccc2ccccc12 | 22 | 8.5 | –
8 | COc1ccc(NCCCOc2ccc(C(=O)c3cccc4ccccc34)cc2)cc1 | 16.17 | 12.6 | 35
9 | O=C(c1ccc(OCCCN2CCCCC2)cc1)c1cccc2ccccc12 | 7.16 | 6.8 | –
10 | O=C(c1ccc(OCCCN2CCCC2)cc1)c1cccc2ccccc12 | 28.8 | 27 | 17
11 | CCN(CC)CCOc1ccc(C(=O)c2cccc3ccccc23)cc1 | 7.21 | – | –
12 | COc1ccc(NCCOc2ccc(C(=O)c3cccc4ccccc34)cc2)cc1 | 9.71 | 9.2 | –
13 | O=C(c1ccc(OCCCNCc2ccccc2)cc1)c1cccc2ccccc12 | 8.06 | 7.5 | –
14 | Cc1ccc(S(=O)(=O)NC(=O)NN2CC3CCCC3C2)cc1 (stereo not given) [GLICLAZIDE] | 40.4 | 27.7 | –
15 | COc1ccc(Cl)cc1C(=O)NCCc1ccc(S(=O)(=O)NC(=O)NC2CCCCC2)cc1 [GLYBURIDE] | 33.7 | 29 | –
16 | CN(C)C(=N)NC(=N)N [METFORMIN] | 12.9 | – | –
